Experimental data from ChEMBL document CHEMBL3046065, “Metabolites of the fungistatic agent 2β-methoxyclovan-9α-ol by Macrophomina phaseolina” (J Agric Food Chem, 2011).

Experiments:
Botrytis cinerea = test: Antifungal activity against Botryotinia fuckeliana KUCC 869 assessed as growth inhibition at 200 ug/ml at 27 to 29 degC after 7 days by agar tube dilution method; assay type: functional; details: KUCC 869, 168 h, read-out: GI
Summary of the method: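 Agar tube dilution against B. cinerea isolated from infected strawberries. Compounds were taken from 1 mg/mL DMSO stocks into unsolidified Sabouraud agar at 200 μg/mL final. The agar was set as slants and inoculated with 4 mm plugs from 7-day-old culture, then incubated 7 days at 27–29 °C. Linear growth (mm) was measured and % inhibition calculated against control. Miconazole served as standard.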

Macrophomina phaseolina [1] = test: Drug metabolism in Macrophomina phaseolina KUCC 730 assessed as transformation to oxidative metabolite, clovan-2-beta, 9-beta, 13-triol at 600 mg at 29 degC after 6 days by TLC analysis; assay type: ADME, organism-based; details: in vivo, 144 h
Summary of the method: (§1)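 Fungus kept on Sabouraud dextrose agar slants at 4 °C. Medium per 3 L water: glucose 30 g, peptone 15 g, yeast extract 15 g, KH2PO4 15 g, NaCl 15 g, glycerol 30 mL. Adjusted to pH 7.0 and autoclaved. Substrate in acetone, 20 mg per 100 mL flask, added to 24 h stage II cultures. Shaken at 200 rpm, 29 °C, 6 days. Daily TLC monitoring. Substrate-only and fungus-only controls were run.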

Macrophomina phaseolina [2] = test: Drug metabolism in Macrophomina phaseolina KUCC 730 assessed as transformation to oxidative metabolite, clovan-2-beta, 13-diol-9-one at 600 mg at 29 degC after 6 days by TLC analysis; assay type: ADME, organism-based; details: in vivo, 144 h; summary of the method: as §1
Macrophomina phaseolina [3] = test: Drug metabolism in Macrophomina phaseolina KUCC 730 assessed as transformation to oxidative metabolite, clovan-2-beta, 9-beta-diol at 600 mg at 29 degC after 6 days by TLC analysis; assay type: ADME, organism-based; details: in vivo, 144 h; summary of the method: as §1
Macrophomina phaseolina [4] = test: Drug metabolism in Macrophomina phaseolina KUCC 730 assessed as transformation to oxidative metabolite, clovan-2-beta, 9-alpha-diol at 600 mg at 29 degC after 6 days by TLC analysis; assay type: ADME, organism-based; details: in vivo, 144 h; summary of the method: as §1
Macrophomina phaseolina [5] = test: Drug metabolism in Macrophomina phaseolina KUCC 730 assessed as transformation to oxidative metabolite, 2-beta-methoxyclovan-9-one at 600 mg at 29 degC after 6 days by TLC analysis; assay type: ADME, organism-based; details: in vivo, 144 h; summary of the method: as §1
Macrophomina phaseolina [6] = test: Drug metabolism in Macrophomina phaseolina KUCC 730 assessed as transformation to oxidative metabolite, 2-beta-methoxyclovan-9-alpha-13-diol at 600 mg at 29 degC after 6 days by TLC analysis; assay type: ADME, organism-based; details: in vivo, 144 h; summary of the method: as §1

Structure (SMILES) | inhibition of growth at 200 µg/mL (Botrytis cinerea) [%] | further results
CC1(C)C[C@H](O)[C@]23CC[C@@H](O)[C@@](C)(CC[C@@H]12)C3 [CLOVANEDIOL] | 59 | –
CO[C@H]1CC(C)(C)[C@@H]2CC[C@@]3(C)C[C@]12CC[C@H]3O [2BETA-METHOXYCLOVAN-9ALPHA-OL] | 81 | Drug metabolism (Macrophomina phaseolina [1]): Active; Drug metabolism (Macrophomina phaseolina [2]): Active; Drug metabolism (Macrophomina phaseolina [3]): Active; Drug metabolism (Macrophomina phaseolina [4]): Active; Drug metabolism (Macrophomina phaseolina [5]): Active; Drug metabolism (Macrophomina phaseolina [6]): Active
CC1(C)C[C@H](O)[C@]23CC[C@H](O)[C@@](C)(CC[C@@H]12)C3 | 32 | –
C[C@@]12CC[C@H]3[C@](C)(CO)C[C@H](O)[C@@]3(CC[C@@H]1O)C2 | 11 | –
CO[C@H]1C[C@@](C)(CO)[C@@H]2CC[C@@]3(C)C[C@]12CC[C@H]3O | 17 | –
C[C@@]12CC[C@H]3[C@](C)(CO)C[C@H](O)[C@@]3(CCC1=O)C2 | 8 | –
CO[C@H]1CC(C)(C)[C@@H]2CC[C@@]3(C)C[C@]12CCC3=O | 71 | –
